Test results as given in ChEMBL document CHEMBL1138614, “Synthesis and antibacterial activities of novel oxazolidinones having spiro[2,4]heptane moieties” (2009).
In brackets after ≈: the same amount, converted by molar mass.

What was measured:
Assay type in all cases: functional
Enterococcus [1] = experiment: Antibacterial activity against vancomycin-resistant Enterococcus 4 after 18 to 20 hrs by agar dilution method
In short: (§1)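 Agar dilution MIC on test agar. Bacteria grown overnight in tryptosoy broth, diluted in the same broth to about 10⁶ cells/mL, then applied with an inoculating device onto agar holding serial twofold dilutions of compound. Plates incubated at 37 °C for 18–20 h. MIC taken as the lowest concentration visibly inhibiting growth, in µg/ml.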

Enterococcus faecium [2] = experiment: Antibacterial activity against vancomycin-resistant Enterococcus faecium after 18 to 20 hrs by agar dilution method; in short: as §1
Streptococcus pyogenes = experiment: Antibacterial activity against Streptococcus pyogenes ATCC 8736 after 18 to 20 hrs by agar dilution method
In short: (§2)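 Agar dilution: bacteria grown overnight in tryptosoy broth and diluted in the same broth to about 10⁶ cells/mL. A multipoint inoculating device spotted them onto test agar carrying serial twofold dilutions of compound. Plates were held at 37 °C for 18–20 h. MIC (µg/ml) was read as the lowest concentration giving visible inhibition of growth.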

Staphylococcus aureus [3] = experiment: Antibacterial activity against methicillin-resistant Staphylococcus aureus after 18 to 20 hrs by agar dilution method; in short: as §1
Enterococcus [4] = experiment: Antibacterial activity against vancomycin-resistant Enterococcus 1 after 18 to 20 hrs by agar dilution method; in short: as §1
Enterococcus [5] = experiment: Antibacterial activity against vancomycin-resistant Enterococcus 5 after 18 to 20 hrs by agar dilution method; in short: as §1
Staphylococcus aureus [6] = experiment: Antibacterial activity against Staphylococcus aureus C463 after 18 to 20 hrs by agar dilution method; in short: as §1
Enterococcus faecalis [7] = experiment: Antibacterial activity against Enterococcus faecalis C474 after 18 to 20 hrs by agar dilution method; in short: as §2
Streptococcus agalactiae = experiment: Antibacterial activity against Streptococcus agalactiae ATCC 2901 after 18 to 20 hrs by agar dilution method; in short: as §2
Staphylococcus = experiment: Antibacterial activity against Coagulase negative Staphylococcus after 18 to 20 hrs by agar dilution method; in short: as §2
Enterococcus [8] = experiment: Antibacterial activity against vancomycin-resistant Enterococcus 2 after 18 to 20 hrs by agar dilution method; in short: as §1
Enterococcus [9] = experiment: Antibacterial activity against vancomycin-resistant Enterococcus 3 after 18 to 20 hrs by agar dilution method; in short: as §1
Enterococcus faecalis [10] = experiment: Antibacterial activity against vancomycin-resistant Enterococcus faecalis after 18 to 20 hrs by agar dilution method; in short: as §1
Streptococcus pneumoniae = experiment: Antibacterial activity against Streptococcus pneumoniae C402 after 18 to 20 hrs by agar dilution method; in short: as §2
Enterococcus [11] = experiment: Antibacterial activity against vancomycin-resistant Enterococcus 6 after 18 to 20 hrs by agar dilution method; in short: as §1
Haemophilus influenzae = experiment: Antibacterial activity against Haemophilus influenzae after 18 to 20 hrs by agar dilution method; in short: as §2
Enterococcus faecium [12] = experiment: Antibacterial activity against Enterococcus faecium C803 after 18 to 20 hrs by agar dilution method; in short: as §1

Row | SMILES | MIC (Enterococcus [1]) [µg/mL] | MIC (Enterococcus faecium [2]) [µg/mL] | MIC (Streptococcus pyogenes) [µg/mL] | MIC (Staphylococcus aureus [3]) [µg/mL] | MIC (Enterococcus [4]) [µg/mL] | MIC (Enterococcus [5]) [µg/mL] | MIC (Staphylococcus aureus [6]) [µg/mL] | MIC (Enterococcus faecalis [7]) [µg/mL] | MIC (Streptococcus agalactiae) [µg/mL] | MIC (Staphylococcus) [µg/mL] | MIC (Enterococcus [8]) [µg/mL] | MIC (Enterococcus [9]) [µg/mL] | MIC (Enterococcus faecalis [10]) [µg/mL] | MIC (Streptococcus pneumoniae) [µg/mL] | MIC (Enterococcus [11]) [µg/mL] | MIC (Haemophilus influenzae) [µg/mL] | MIC (Enterococcus faecium [12]) [µg/mL]
1 | CC(=O)NC[C@H]1CN(c2ccc(N3C/C(=N\N)C4(CC4)C3)c(F)c2)C(=O)O1 | 25 (≈ 66.6 µM) | 25 (≈ 66.6 µM) | 12.5 (≈ 33.3 µM) | 25 (≈ 66.6 µM) | 12.5 (≈ 33.3 µM) | 12.5 (≈ 33.3 µM) | 25 (≈ 66.6 µM) | 25 (≈ 66.6 µM) | 25 (≈ 66.6 µM) | 12.5 (≈ 33.3 µM) | 25 (≈ 66.6 µM) | 12.5 (≈ 33.3 µM) | 50 (≈ 133 µM) | 25 (≈ 66.6 µM) | 25 (≈ 66.6 µM) | 25 (≈ 66.6 µM) | 25 (≈ 66.6 µM)
2 | CCO/N=C1\CN(c2ccc(N3C[C@H](CNC(C)=O)OC3=O)cc2F)CC12CC2 | 12.5 (≈ 30.9 µM) | 12.5 (≈ 30.9 µM) | 12.5 (≈ 30.9 µM) | 12.5 (≈ 30.9 µM) | 12.5 (≈ 30.9 µM) | 6.25 (≈ 15.5 µM) | 12.5 (≈ 30.9 µM) | 25 (≈ 61.8 µM) | 12.5 (≈ 30.9 µM) | 12.5 (≈ 30.9 µM) | 6.25 (≈ 15.5 µM) | 6.25 (≈ 15.5 µM) | 12.5 (≈ 30.9 µM) | 12.5 (≈ 30.9 µM) | 6.25 (≈ 15.5 µM) | 12.5 (≈ 30.9 µM) | 12.5 (≈ 30.9 µM)
3 | CC(=O)NC[C@H]1CN(c2ccc(N3CC(=O)C4(CC4)C3)c(F)c2)C(=O)O1 | 3.12 (≈ 8.63 µM) | 1.56 (≈ 4.32 µM) | 3.12 (≈ 8.63 µM) | 3.12 (≈ 8.63 µM) | 3.12 (≈ 8.63 µM) | 3.12 (≈ 8.63 µM) | 3.12 (≈ 8.63 µM) | 6.25 (≈ 17.3 µM) | 1.56 (≈ 4.32 µM) | 3.12 (≈ 8.63 µM) | 1.56 (≈ 4.32 µM) | 1.56 (≈ 4.32 µM) | 1.56 (≈ 4.32 µM) | 0.78 (≈ 2.16 µM) | 1.56 (≈ 4.32 µM) | 1.56 (≈ 4.32 µM) | 1.56 (≈ 4.32 µM)
4 | CO/N=C1\CN(c2ccc(N3C[C@H](CNC(C)=O)OC3=O)cc2F)CC12CC2 | 6.25 (≈ 16 µM) | 6.25 (≈ 16 µM) | 6.25 (≈ 16 µM) | 6.25 (≈ 16 µM) | 6.25 (≈ 16 µM) | 6.25 (≈ 16 µM) | 6.25 (≈ 16 µM) | 12.5 (≈ 32 µM) | 6.25 (≈ 16 µM) | 12.5 (≈ 32 µM) | 3.12 (≈ 7.99 µM) | 6.25 (≈ 16 µM) | 6.25 (≈ 16 µM) | 3.12 (≈ 7.99 µM) | 6.25 (≈ 16 µM) | 6.25 (≈ 16 µM) | 6.25 (≈ 16 µM)
5 | CC(=O)NC[C@H]1CN(c2ccc(N3CCOCC3)c(F)c2)C(=O)O1 [LINEZOLID] | 1.56 (≈ 4.62 µM) | 1.56 (≈ 4.62 µM) | 1.56 (≈ 4.62 µM) | 1.56 (≈ 4.62 µM) | 1.56 (≈ 4.62 µM) | 1.56 (≈ 4.62 µM) | 3.12 (≈ 9.25 µM) | 1.56 (≈ 4.62 µM) | 1.56 (≈ 4.62 µM) | 3.12 (≈ 9.25 µM) | 1.56 (≈ 4.62 µM) | 1.56 (≈ 4.62 µM) | 1.56 (≈ 4.62 µM) | 0.78 (≈ 2.31 µM) | 1.56 (≈ 4.62 µM) | 1.56 (≈ 4.62 µM) | 1.56 (≈ 4.62 µM)
